Results reported in ChEMBL document CHEMBL3414568, “Synthesis and antiproliferative activity of 3-(2-chloroethyl)-5-methyl-6-phenyl-8-(trifluoromethyl)-5,6-dihydropyrazolo[3,4-f][1,2,3,5]tetrazepin-4-(3H)-one” (Eur J Med Chem, 2015).
pIC50: −log10 of the molar value.

Columns and labels:
K562 [1] = assay: Cytotoxicity against human K562 cells expressing Bcr-Abl assessed as growth inhibition after 48 hrs by trypan blue staining-based hemocytometric analysis; format: functional; conditions: K562, 48 h
How it was run: (§1)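 2 × 10⁵ cells per well in 1 mL complete medium treated with various concentrations from freshly prepared DMSO solution (DMSO ≤0.3% v/v final). After 48 h, trypan blue staining and hemocytometer counting of viable cells, expressed as percentage of control proliferation.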

K562 [2] = assay: Cell cycle arrest in human K562 cells expressing Bcr-Abl assessed as accumulation at G2-M phase at 30 uM after 24 hrs by propidium iodide staining-based flow cytometry (reference value: 12.16 +/- 2.2%); format: functional
How it was run: (§2)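 K562 cells cultured with or without 30 µM compound for 24 h and 48 h. Cells washed once in ice-cold PBS, resuspended at 10⁶/mL in hypotonic propidium iodide solution with nonidet P-40 0.03% (v/v) in 0.1% sodium citrate, 30 min incubation, flow cytometry single-parameter DNA histograms. G0-G1/S/G2-M % calculated on cycling cells only; subG0-G1 % on total cell number.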

K562 [3] = assay: Cell cycle arrest in human K562 cells expressing Bcr-Abl assessed as accumulation at S phase at 30 uM after 24 hrs by propidium iodide staining-based flow cytometry (reference value: 43.19 +/- 7%); format: functional; how it was run: as §2
[4] = Induction of apoptosis in human HL60R cells expressing p-glycoprotein after 48 hrs by acridine orange/ethidium bromide staining-based fluorescence microscopic analysis; format: functional, cell-based
How it was run: (§3)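 After 48 h exposure to various concentrations, 2 × 10⁵ cells centrifuged (300 × g) and resuspended in acridine orange/ethidium bromide dye mixture. Examined under oil immersion, 100× objective, by fluorescence microscopy. Live cells take up acridine orange (green) and exclude ethidium bromide (red); apoptotic and necrotic cells scored morphologically.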

K562 [5] = assay: Cell cycle arrest in human K562 cells expressing Bcr-Abl assessed as accumulation at S phase at 30 uM after 48 hrs by propidium iodide staining-based flow cytometry (reference value: 43.19 +/- 7%); format: functional; how it was run: as §2
K562 [6] = assay: Cell cycle arrest in human K562 cells expressing Bcr-Abl assessed as accumulation at G2-M phase at 30 uM after 48 hrs by propidium iodide staining-based flow cytometry (reference value: 12.16 +/- 2.2%); format: functional; how it was run: as §2
[7] = Cytotoxicity against human HL60 cells assessed as growth inhibition after 48 hrs by trypan blue staining-based hemocytometric analysis; format: functional; conditions: HL-60, 48 h; how it was run: as §1
K562 [8] = assay: Cell cycle arrest in human K562 cells expressing Bcr-Abl assessed as accumulation at subG0-G1 phase at 30 uM after 24 hrs by propidium iodide staining-based flow cytometry (reference value: 3.21 +/- 0.4%); format: functional; how it was run: as §2
K562 [9] = assay: Cell cycle arrest in human K562 cells expressing Bcr-Abl assessed as accumulation at G0-G1 phase at 30 uM after 24 hrs by propidium iodide staining-based flow cytometry (reference value: 44.65 +/- 6.8%); format: functional; how it was run: as §2
HepG2 [10] = assay: Induction of apoptosis in human HepG2 cells after 48 hrs by acridine orange/ethidium bromide staining-based fluorescence microscopic analysis; format: functional, cell-based; conditions: HepG2, 48 h; how it was run: as §3
HL-60 = assay: Induction of apoptosis in human HL60 cells after 48 hrs by acridine orange/ethidium bromide staining-based fluorescence microscopic analysis; format: functional, cell-based; conditions: HL-60, 48 h; how it was run: as §3
K562 [11] = assay: Cell cycle arrest in human K562 cells expressing Bcr-Abl assessed as accumulation at G0-G1 phase at 30 uM after 48 hrs by propidium iodide staining-based flow cytometry (reference value: 44.65 +/- 6.8%); format: functional; how it was run: as §2
HepG2 [12] = assay: Cytotoxicity against human HepG2 cells assessed as growth inhibition after 48 hrs by trypan blue staining-based hemocytometric analysis; format: functional; conditions: HepG2, 48 h; how it was run: as §1
[13] = Cytotoxicity against human HL60R cells expressing p-glycoprotein assessed as growth inhibition after 48 hrs by trypan blue staining-based hemocytometric analysis; format: functional; how it was run: as §1
K562 [14] = assay: Induction of apoptosis in human K562 cells expressing Bcr-Abl after 48 hrs by acridine orange/ethidium bromide staining-based fluorescence microscopic analysis; format: functional, cell-based; conditions: K562, 48 h; how it was run: as §3
WiDr = assay: Cytotoxicity against human WiDr cells overexpressing MGMT after 48 hrs by trypan blue staining-based hemocytometric analysis; format: functional, cell-based; how it was run: as §1
K562 [15] = assay: Cell cycle arrest in human K562 cells expressing Bcr-Abl assessed as accumulation at subG0-G1 phase at 30 uM after 48 hrs by propidium iodide staining-based flow cytometry (reference value: 3.21 +/- 0.4%); format: functional; how it was run: as §2

## CN1C(=O)N(CCCl)N=Nc2c(C(F)(F)F)nn(-c3ccccc3)c21
K562 [1]
  GI50: 18 µM
K562 [2]
  Activity: 12.45%
K562 [3]
  Activity: 43.59%
[4]
  AC50: 22 µM
K562 [5]
  Activity: 44.24%
K562 [6]
  Activity: 14.79%
[7]
  GI50: 9 µM
K562 [8]
  Activity: 15%
K562 [9]
  Activity: 43.96%
HepG2 [10]
  AC50: 43 µM
HL-60
  AC50: 19 µM
K562 [11]
  Activity: 40.97%
HepG2 [12]
  GI50: 26 µM
[13]
  GI50: 14 µM
K562 [14]
  AC50: 37 µM
WiDr
  pIC50: 5.64
K562 [15]
  Activity: 38.35%

## CN1N=Nc2c(C(F)(F)F)nn(-c3ccccc3)c2N(C)C1=O
K562 [1]
  GI50: 40 µM
[4]
  AC50: 38 µM
[7]
  GI50: 21 µM
[13]
  GI50: 30 µM

## COc1cccc2c1C(=O)c1c(O)c3c(c(O)c1C2=O)C[C@@](O)(C(C)=O)C[C@@H]3O[C@H]1C[C@H](N)[C@H](O)[C@H](C)O1 [DAUNORUBICIN]
[7]
  GI50: 0.1 µM
[13]
  GI50: 38 µM

## COc1cc([C@@H]2c3cc4c(cc3[C@@H](O[C@@H]3O[C@@H]5CO[C@@H](C)O[C@H]5[C@H](O)[C@H]3O)[C@H]3COC(=O)[C@H]23)OCO4)cc(OC)c1O [ETOPOSIDE]
[7]
  GI50: 0.4 µM
[13]
  GI50: > 400 µM

## Cn1nnc2c(C(N)=O)ncn2c1=O [TEMOZOLOMIDE]
WiDr
  pIC50: 2.76
